For assay [1], the system named is Human immunodeficiency virus 1. Nature of the assay: Antiviral activity against multidrug-resistant Human immunodeficiency virus 1 subtype B harboring protease L10I, L33I, M36I, M46I, F53L, K55R, I62 V, L63P, A71 V, G73S, V82A, L90M, I93L mutation infected in PHA-stimulated human PBMC assessed as inhibition of p24 Gag protein production. Format: functional, organism-based. The method in brief: (§1)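 PHA-stimulated PBMCs served as target cells, and inhibition of p24 Gag protein production was the end point. Fold change was taken against the wild-type HIV-1ERS104pre IC50. Each assay was run in duplicate or triplicate. Values are means (±1 standard deviation) from three independent experiments.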

In assay [2] the test system is Human immunodeficiency virus 1. Nature of the assay: Antiviral activity against multidrug-resistant Human immunodeficiency virus 1 MDR/C harboring protease L10I, I15 V, K20R, L24I, M36I, M46L, I54V, I62 V, L63P, K70Q, V82A, L89 M mutation infected in PHA-stimulated human PBMC assessed as inhibition of p24 Gag protein production. Format: functional, organism-based. In a few lines:
as §1

Assay [3] has as its system Human immunodeficiency virus 1. Nature of the assay: Antiviral activity against multidrug-resistant Human immunodeficiency virus 1 MDR/G harboring protease L10I, V11I, T12E, I15 V, L19I, R41K, M46L, L63P, A71T, V82A, L90 M mutation infected in PHA-stimulated human PBMC assessed as inhibition of p24 Gag protein production. Format: functional, organism-based. In a few lines:
as §1

For assay [4], the system named is Human immunodeficiency virus 1. Nature of the assay: Antiviral activity against multidrug-resistant Human immunodeficiency virus 1 MDR/TM harboring protease L10I, K14R, R41K, M46L, I54V, L63P, A71V, V82A, L90M, I93L mutation infected in PHA-stimulated human PBMC assessed as inhibition of p24 Gag protein production. Format: functional, organism-based. The method in brief:
as §1

Assay [5] deals with Human immunodeficiency virus 1. Nature of the assay: Ratio of IC50 for Human immunodeficiency virus 1 MDR/B to IC50 for wild-type Human immunodeficiency virus 1 ERS104pre. The assay is classed as functional.
Assay [6] concerns Human immunodeficiency virus 1. Briefly: Ratio of IC50 for Human immunodeficiency virus 1 MDR/C to IC50 for wild-type Human immunodeficiency virus 1 ERS104pre. The assay is classed as functional.
The subject of assay [7] is Human immunodeficiency virus 1. Briefly: Ratio of IC50 for Human immunodeficiency virus 1 MDR/G to IC50 for wild-type Human immunodeficiency virus 1 ERS104pre. The assay is classed as functional. The method in brief: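 Antiviral IC50s measured against each multidrug-resistant clinical isolate and wild-type HIV-1ERS104pre in PHA-stimulated PBMCs as target cells, with inhibition of p24 Gag production as the end point. The fold change is the isolate IC50 divided by the wild-type IC50. Assays were run in duplicate or triplicate; values are means (±1 SD) of three independent experiments.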

In assay [8] the test system is Human immunodeficiency virus 1. Nature of the assay: Ratio of IC50 for Human immunodeficiency virus 1 MDR/TM to IC50 for wild-type Human immunodeficiency virus 1 ERS104pre. Format: functional.
For assay [9], the system named is Human immunodeficiency virus 1. Briefly: Antiviral activity against wild type Human immunodeficiency virus 1 ERS104pre infected in PHA-stimulated human PBMC assessed as inhibition of p24 Gag protein production. Format: functional, organism-based. In a few lines:
as §1

In assay [10] the test system is Human immunodeficiency virus 1. Briefly: Antiviral activity against Human immunodeficiency virus 1 LAI infected in human MT2 cells by MTT assay.
The next assay addresses Protease (Human immunodeficiency virus 1, UniProt Q9YQ12). Briefly: Inhibition of Human immunodeficiency virus 1 protease assessed as release of fluorescent N-terminal tripeptide using fluorogenic substrate by continuous fluorometric assay.

SMILES strings stand for the structures.

Sequence of Protease (Q9YQ12 whole entry): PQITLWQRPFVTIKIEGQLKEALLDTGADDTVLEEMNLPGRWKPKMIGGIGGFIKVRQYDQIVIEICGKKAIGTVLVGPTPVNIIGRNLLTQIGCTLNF

For the compound `CC(C)CN(C[C@@H](O)[C@H](Cc1ccccc1)NC(=O)O[C@H]1CCOC1)S(=O)(=O)c1ccc(N)cc1`, the IC50 (in general, the concentration at which inhibition is half-maximal) came out at 930 nM in [1], 260 nM in [2], 380 nM in assay [3] and 190 nM in [4]. In addition, the “Ratio IC50” value in assay [5] came out at 31; in assay [6] it was 9; in assay [7], 12; in assay [8], 6.

In the case of `COc1ccc(S(=O)(=O)N(CC(C)C)C[C@@H](O)[C@H](Cc2ccccc2)NC(=O)O[C@@H]2C[C@@H]3[C@@H](O)CO[C@@H]3C2)cc1`, the IC50 was 2.9 nM in assay [9]; 29 nM in assay [1]; 22 nM in assay [2]; 4.5 nM in assay [3]; 3.1 nM in assay [4]; 2.9 nM in assay [10].

As for `COc1ccc(S(=O)(=O)N(CC(C)C)C[C@@H](O)[C@H](Cc2ccccc2)NC(=O)O[C@@H]2C[C@@H]3C(=O)CO[C@@H]3C2)cc1`, the Ki – broadly, the dissociation constant of the complex between target and ligand, obtained from inhibition or displacement – at Protease worked out at 0.95 nM. In assay [10], this compound had an IC50 of 14 nM.

As for `COc1ccc(S(=O)(=O)N(CC(C)C)C[C@@H](O)[C@H](Cc2ccccc2)NC(=O)O[C@@H]2C[C@@H]3[C@H](O)CO[C@@H]3C2)cc1`, the Ki at Protease worked out at 0.077 nM. Also, the IC50 in assay [9] is 20 nM; in assay [1], above 1000 nM; in [2], above 1000 nM; in [3], 270 nM; in [4], 41 nM; in assay [10], 7 nM.

Consider `CC(C)CN(C[C@@H](O)[C@H](Cc1ccccc1)NC(=O)O[C@@H]1C[C@@H]2[C@H](O)CO[C@@H]2C1)S(=O)(=O)c1ccc(N)cc1`, for which, at Protease, the inhibitory constant (Ki) worked out at 0.079 nM. This compound also displayed an IC50 in [10] of 25 nM.

As for `CC(C)CN(C[C@@H](O)[C@H](Cc1ccccc1)NC(=O)O[C@@H]1C[C@@H]2[C@H](O)CO[C@@H]2C1)S(=O)(=O)c1ccc(CO)cc1`, the Ki on Protease came out at 0.06 nM. The compound also yielded an IC50 in [10] of 19 nM.

`COc1ccc(S(=O)(=O)N(CC(C)C)C[C@@H](O)[C@H](Cc2ccccc2)NC(=O)O[C@@H]2C[C@@H]3[C@H](OC)CO[C@@H]3C2)cc1`: the Ki at Protease stood at 0.39 nM. The same compound gave an IC50 in [10] of 37 nM.

On to `CC(C)CN(C[C@@H](O)[C@H](Cc1ccccc1)NC(=O)O[C@@H]1C[C@@H]2[C@@H](O)CO[C@@H]2C1)S(=O)(=O)c1ccc(N)cc1`, for which the inhibitory constant (Ki) at Protease came to 0.006 nM. For the same compound, in assay [10], the IC50 came out at 36 nM.

On to `COc1ccc(S(=O)(=O)N(CC(C)C)C[C@@H](O)[C@H](Cc2ccccc2)NC(=O)O[C@@H]2C[C@@H]3[C@@H](OC)CO[C@@H]3C2)cc1`, for which the Ki on Protease is 0.006 nM. Half-maximal inhibition in [10] (IC50) required 3.4 nM.

Consider `COc1ccc(S(=O)(=O)N(CC(C)C)C[C@@H](O)[C@H](Cc2ccccc2)NC(=O)O[C@@H]2C[C@@H]3[C@H](C)CO[C@@H]3C2)cc1`, for which the Ki on Protease is 0.16 nM. For the same compound, it took 25 nM to reach half-maximal inhibition in assay [10] (IC50).

Take `COc1ccc(S(=O)(=O)N(CC(C)C)C[C@@H](O)[C@H](Cc2ccccc2)NC(=O)O[C@@H]2C[C@@H]3[C@@H](C)CO[C@@H]3C2)cc1`: on Protease, the Ki is 0.017 nM.

`COc1ccc(S(=O)(=O)N(CC(C)C)C[C@@H](O)[C@H](Cc2ccccc2)NC(=O)O[C@@H]2C[C@@H]3[C@H](N(C)C)CO[C@@H]3C2)cc1`: on Protease, the Ki was determined as 12.5 nM.

The record behind these values is ChEMBL document CHEMBL1817554, “Design of HIV-1 protease inhibitors with C3-substituted hexahydrocyclopentafuranyl urethanes as P2-ligands: synthesis, biological evaluation, and protein-ligand X-ray crystal structure” (J Med Chem, 2011).
